# Screening results deposited in PubChem BioAssay by several laboratories.
# A selection: hits, their analogues and other compounds. The true share with any hit is near 4.6%.
# Arrestin-AP2 inh: blocks beta-arrestin peptide binding to AP2 adaptin. FITC-arrestin peptide / GST-AP2 beads, flow cytometry; AP2 beta2 appendage carries R879A mutation. inhibition, % at 10 µM. hit rate 0.31% among 340,000. AID 504490;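 active = inhibition above a set limit, near 3 SD of compounds lacking own fluorescence, cut at about 54% in these data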;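 also: plate controls were DMSO wells for no effect and 5 µM unlabelled arrestin peptide for full effect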
#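 test system = AP2 appendage R879A on GSH beads | buffer or medium = PBS plus Tween 20 (0.05%) and BSA (0.1%) | incubation = 12 min plus 1 h, RT | detection = bead flow cytometry, FITC channel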
# NALP1 inh: blocks the NALP1 inflammasome reconstituted in yeast; inhibition, % at 10 µM; S. cerevisiae NALP1/ASC/caspase-1 growth, X-gal OD620, 72 h; hit rate 0.61% among 280,000; in the data active = inhibition mostly above about 24%, no sharp cut-off; inactive = mostly below about 32%
# ALR inh: human ALR oxidase inhibition via reduced H2O2 | P55789 | purified ALR, DTT oxidation, H2O2 HRP-luminol luminescence | inhibition, % (test concentration not listed) | hit rate 3.8% among 290,000;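 active = mean replicate inhibition above about 79%, with every replicate also reaching it, limit read from the data; inconclusive = only one of the two criteria met; inactive = mean below limit and not every replicate reaching it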
# Target sequence (P55789 whole entry, looked up): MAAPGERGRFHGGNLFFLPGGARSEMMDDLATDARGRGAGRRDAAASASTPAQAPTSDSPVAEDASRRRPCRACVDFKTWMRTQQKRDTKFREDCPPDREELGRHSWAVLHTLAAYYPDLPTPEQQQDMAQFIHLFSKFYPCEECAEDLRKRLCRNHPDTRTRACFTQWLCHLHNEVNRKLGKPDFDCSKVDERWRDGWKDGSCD
# NLRP3 yeast inh: blocks the NALP3 inflammasome reconstituted in yeast; inhibition, % at 10 µM; hit rate 0.39% among 330,000; AID 2825; Yeast reconstituted NLRP3/ASC/caspase-1, beta-gal luminescence, 24 h;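 active = inhibition of 50% or more; inactive = inhibition below 50%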;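 also: plate controls were induced DMSO wells for no effect and uninduced yeast grown without galactose for full effect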
# PolyA inhibitor: blocks polyadenylation in yeast reporter cells | S. cerevisiae SKY197-pL101 polyadenylation reporter, beta-gal luminescence; efflux-impaired pdr1/pdr3 knockout yeast; score 100 = 6 SD above DMSO | activity score, % at 12 µM | hit rate 0.02% among 300,000;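 active = lowest replicate activity score at least 50, where 100 means six control SD above control mean; inconclusive = lowest score under 50 but half or more replicates reach 50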;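 also: yeast exposed to compound for 9 h at 30 °C; higher score means more reporter readthrough which indicates perturbed polyadenylation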
# DSG3 Ab inh: inhibitors of pemphigus antibody binding to human desmoglein-3; hit rate 0.48% among 310,000; binding (percent of control), % at 10 µM; DSG3-coupled beads, scFv-anti-DSG3-GFP binding, flow cytometry; stronger effect = lower value;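 active = binding more than 3 SD below its plate's average and above zero; inconclusive = below that plate limit but binding exactly zero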
# The depositor's hits bear a star; ? = inconclusive; . = no result given.
SMILES,Arrestin-AP2 inh,NALP1 inh,ALR inh,NLRP3 yeast inh,PolyA inhibitor,DSG3 Ab inh
Cc1nc(C)c(C(=O)N/N=C/c2ccco2)s1,-21,-7,-11,22,8,106
CNC(=O)c1cc(S(=O)(=O)N(C)C)ccc1Cl,-1,2,-19,13,.,111
CC(C)CC(=O)NN(C)c1nc(-c2ccccc2)nnc1C(F)(F)F,-4,8,-3,22,-12,52*
COc1ccc2nc(C)cc(N/N=C/c3cccc(OC)c3O)c2c1,7,32,87*,19,5,123
COc1cc(NCCC(=O)c2cccs2)c(OC)cc1Cl,2,9,100*,7,0,107
CCN(Cc1ccccc1)C1CCN(Cc2ccc(SC)cc2)CC1,-6,28*,-16,26,-22,105
COc1ccc2no[n+]([O-])c2c1,.,2,0,10,73*,.
COc1ccccc1NC(=O)N(C)C[C@@H]1OCc2cnnn2CCCC(=O)N([C@@H](C)CO)C[C@H]1C,.,.,.,.,.,102
CN1/C(=C/C(=O)c2nc(S(C)(=O)=O)ncc2Cl)C(C)(C)c2ccccc21,-1,-2,98*,31,-34,114
COC(=O)c1sc(N2C(=O)C(=O)/C(=C(/O)c3ccc(C)cc3)C2c2ccco2)nc1C (stereo unspecified),.,.,92*,2,-3,.
CC(C)CN(C(=O)COC(=O)CNC(=O)c1ccccc1)c1c(N)n(Cc2ccccc2)c(=O)[nH]c1=O,17,.,.,3,-2,95
O=C(C(Cc1ccccc1)NS(=O)(=O)c1cccc2cccnc12)N1CCc2ccccc21 (stereo unspecified),2,5,88*,21,1,109
Clc1ccc(CSc2snnc2-c2ccccc2)cc1,13,37,-8,18,-19,102
O=C(OCc1ccccc1)N1CCC2CC1c1cc(-c3cc4ccccc4o3)ccc12 (stereo unspecified),.,.,.,.,.,98
NC(=O)CSc1nnc(CNc2ccc(F)cc2)n1CC1CCCO1 (stereo unspecified),14,32,.,11,4,107
CCCCCn1c(SCC(=O)CC(=O)OCC)nc2cc(C(=O)N3CCC(C(N)=O)CC3)ccc2c1=O,11,5,91*,5,-10,104
O=C(CSc1nc2c(c(=O)n1-c1ccc(Cl)cc1)SCC2)Nc1nccs1,21,14,-27,.,.,108
CCN1C(=O)/C(=C/N2CCc3ccccc32)SC1=S,70*,-3,-19,10,-4,102
O=C(COC(=O)CSc1ccc(Cl)cc1)Nc1ccc2[nH]c(=O)[nH]c2c1,1,.,.,0,.,99*
Cc1ccc(NC(=O)CCCN2C(=O)/C(=C/C=C/c3ccccc3)SC2=S)cc1,-5,18,7,22,-18,85*
Cc1ccccc1C(=O)N1CCC2CC1c1cc(Cl)ccc12 (stereo unspecified),-8,.,.,.,.,99
CC(C)N(C(=O)[C@H]1C[C@H](CC(=O)NCC23CC4CC(CC(C4)C2)C3)C(=O)N2CCc3c([nH]c4cc(CCC(=O)N(C)C)ccc34)[C@]12C)C(C)C,10,.,.,.,.,113
C=CCOc1ccc(CNC(C)(C)CO)cc1OCC,14,10,-11,-9,33,103
N#C/C(=C\c1cc(Br)ccc1F)C(=O)NC1CC1,-10,9,5,15,1,104
Cn1ccnc1SCC(=O)Nc1ccc(F)c([N+](=O)[O-])c1,-21,4,-11,19,4,93
SMILES,Arrestin-AP2 inh,NALP1 inh,ALR inh,NLRP3 yeast inh,PolyA inhibitor,DSG3 Ab inh
Fc1cccc(Nc2nc3ccccc3n3nnnc23)c1,8,20,-1,-3,0,106
N#Cc1c2n(c3c(=O)[nH]cnc13)CCCC2,-2,23,0,11,4,.
CCCC[C@@H]1CNC(=O)C(=O)N1CCc1cccc2ccccc12,.,.,1,10,3,.
CC(C)NC(=O)N(C)C[C@H]1Oc2cc(C#Cc3ccc(F)cc3)ccc2S(=O)(=O)N([C@H](C)CO)C[C@H]1C,.,.,.,.,.,104
CN(C)S(=O)(=O)c1cc(NC(=O)CN2CCN(c3ccccc3O)CC2)ccc1Cl,42,-2,98*,3,.,107
N#CC1=C(N)NC(SCC(=O)Nc2ccc(Br)cc2)=C(C#N)C12CCCCC2,13,7,97*,1,-19,102
CN(C)C(CNC(=O)c1cc(S(=O)(=O)N2CCOCC2)ccc1F)c1cccs1 (stereo unspecified),2,.,-3,9,.,97
COc1cc(/C=C2\SC(=Nc3ccccc3)NC2=O)cc(Cl)c1O,-12,3,56,20,11,96
COc1ccc(/C=N/NC(=O)c2ccncc2)cc1OC,6,12,-5,-5,-9,.
CCOc1ccc(C(Nc2ccc(C)cc2)P2(=O)OCCC(C)O2)cc1 (stereo unspecified),2,0,98*,-5,1,107
COC(=O)c1cccc(NC(=O)CSc2nc3cccnc3n2C)c1,6,1,98*,3,.,94
Cc1cc(C)c(S(=O)(=O)N2CCN(S(=O)(=O)N3CCOCC3)CC2)c(C)c1,19,15,1,20,-13,.
CNc1nc(-c2ccc3c(c2)CCN3C(=O)c2ccccc2F)cs1,-6,6,.,.,4,103
O=C(CC(=O)N/N=C/c1ccc(O)cc1)N/N=C/c1ccc(O)cc1,-13,-10,99*,10,-3,93
COc1ccc2[nH]c(=S)[nH]c2c1,3,-7,98*,15,21,102
OCCN1CCN(c2nc(-c3ccccc3O)nc3ccccc23)CC1,6,26,-4,14,14,99
CC(OC(=O)c1ccc(NC(=O)CC#N)cc1)C(=O)Nc1ccc2c(c1)OCCO2 (stereo unspecified),-6,.,97*,8,9,101
COc1ccc(NC(=O)CN(C)C(=O)c2cccc(S(=O)(=O)N3CCN(c4ccc(F)cc4)CC3)c2)cc1,25,.,.,.,.,110
O=S(=O)(c1ccc(Br)s1)N1CCN(c2ccccc2)CC1,4,23,-4,24,-22,95
C=CCOc1cccc(/C=C\c2nc(O)c([N+](=O)[O-])c(=O)[nH]2)c1,5,28,74,3,-4,93
CN(CC(=O)Nc1ccc(F)cc1[N+](=O)[O-])C1CCS(=O)(=O)C1 (stereo unspecified),-16,.,-3,8,.,104
COc1ccccc1CNCCS(=O)(=O)NCc1ccccc1,40,.,.,.,.,95
Cc1[nH]c2ccccc2c1SCC(=O)N1CCN(c2ccccc2)CC1,-8,21,91*,4,-1,100
CC(C)c1ccc(NC2CCCN(C(=O)C3=NN(C)C(=O)CC3)C2)cc1 (stereo unspecified),-1,6,98*,15,2,102
COc1ccc(CNc2ccc(Br)cc2)cc1,8,9,98*,30,2,108
